Reference: ChEMBL document CHEMBL3227962, “Synthesis of hydroxy- and amino-substituted benzohydroxamic acids: inhibition of ribonucleotide reductase and antitumor activity” (J Med Chem, 1979)
Each block holds one compound with its values, some of them ahead of it.

Experiments:
L1210 [1] = experiment: Antitumor activity against ip dosed mouse L1210 cells allografted in C6D2F1 mouse assessed as dose to achieve maximum life span administered for 8 days starting from day 1 of challenge; format: functional
Method in brief: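 L1210 leukemia propagated in DBA/2 mice; diluted ascitic fluid (0.10 mL, 10^5 cells) injected ip into female C6D2F1 mice (~20 g) on day 0. Compounds given ip once daily for 8 days from day 1, generally three doses in the 100–1000 mg/kg range, 8 mice per dose; other doses per toxicity. Read-out: life span as T/C %.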

L1210 [2] = experiment: Antitumor activity against mouse L1210 cells allografted in C6D2F1 mouse at 100 to 1000 mg/kg, ip for 8 days starting from day 1 of challenge relative to control; settings: dose mg/kg 100-1000; route intraperitoneal
Rattus norvegicus [3] = organism: Rattus norvegicus; experiment: Inhibition of ribonucleotide reductase purified from rat Novikoff hepatoma assessed as inhibition of [3H]CDP to [3H]dCDP conversion after 40 mins
Method in brief: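 Ribonucleotide reductase was partially purified from Novikoff hepatoma. The 0.34 mL mix held 3 µCi [3H]CDP (14–19 Ci/mmol), 3.3 mM ATP, 5.9 mM MgCl2, 8.8 mM Hepes pH 7.5, 15 mM DTT and 0.4–1.3 mg enzyme protein, incubated 40 min at 30 °C. Vehicle was water, ≤1% ethanol or 2% DMSO. Each inhibitor was tested at ≥3 concentrations, with actives repeated. ID50 was read from graphs.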

L1210 [4] = experiment: Antitumor activity against mouse L1210 cells allografted in C6D2F1 mouse at 500 mg/kg, ip for 8 days starting from day 1 of challenge relative to control; format: functional; settings: route intraperitoneal
L1210 [5] = experiment: Antitumor activity against mouse L1210 cells allografted in C6D2F1 mouse at 200 mg/kg, ip for 8 days starting from day 1 of challenge relative to control; format: functional; settings: route intraperitoneal
L1210 [6] = experiment: Antitumor activity against mouse L1210 cells allografted in C6D2F1 mouse at 1000 mg/kg, ip for 8 days starting from day 1 of challenge relative to control; format: functional; settings: route intraperitoneal
L1210 [7] = experiment: Antitumor activity against mouse L1210 cells allografted in C6D2F1 mouse at 600 mg/kg, ip for 8 days starting from day 1 of challenge relative to control; format: functional; settings: route intraperitoneal
L1210 [8] = experiment: Antitumor activity against mouse L1210 cells allografted in C6D2F1 mouse at 700 mg/kg, ip for 8 days starting from day 1 of challenge relative to control; format: functional; settings: route intraperitoneal
L1210 [9] = experiment: Antitumor activity against mouse L1210 cells allografted in C6D2F1 mouse at 450 mg/kg, ip for 8 days starting from day 1 of challenge relative to control; format: functional; settings: route intraperitoneal
L1210 [10] = experiment: Antitumor activity against mouse L1210 cells allografted in C6D2F1 mouse at 300 mg/kg, ip for 8 days starting from day 1 of challenge relative to control; format: functional; settings: route intraperitoneal
Mus musculus [11] = experiment: Toxicity in mouse L1210 cells allografted C6D2F1 mouse at 500 mg/kg, ip for 8 days measured on day 3; format: organism-based; parameters: dose 500 mg/kg, route intraperitoneal; settings: in vivo, 192 h
L1210 [12] = experiment: Antitumor activity against mouse L1210 cells allografted in C6D2F1 mouse at 400 mg/kg, ip for 8 days starting from day 1 of challenge relative to control; format: functional; settings: route intraperitoneal
L1210 [13] = experiment: Antitumor activity against mouse L1210 cells allografted in C6D2F1 mouse at 800 mg/kg, ip for 8 days starting from day 1 of challenge relative to control; format: functional; settings: route intraperitoneal
L1210 [14] = experiment: Antitumor activity against mouse L1210 cells allografted in C6D2F1 mouse at 100 mg/kg, ip for 8 days starting from day 1 of challenge relative to control; format: functional; settings: route intraperitoneal
Mus musculus [15] = experiment: Toxicity in mouse L1210 cells allografted C6D2F1 mouse at 800 mg/kg, ip for 8 days measured on day 2; format: organism-based; parameters: dose 800 mg/kg, route intraperitoneal; settings: in vivo, 192 h
L1210 [16] = experiment: Antitumor activity against mouse L1210 cells allografted in C6D2F1 mouse at 139 mg/kg, ip bid at interval of 3 hrs between each dosing for 8 days starting from day 1 of challenge relative to control; format: functional; settings: route intraperitoneal
Method in brief: (§1)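 Mice were female C6D2F1 of about 20 g, inoculated ip on day 0 with 10^5 L1210 ascites cells grown in DBA/2 mice. Drug was given ip twice daily at 139 mg/kg per dose for 8 days, varying the interval between the two daily injections. Read-out is the T/C % of life span.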

L1210 [17] = experiment: Antitumor activity against mouse L1210 cells allografted in C6D2F1 mouse at 139 mg/kg, ip bid at interval of 7 hrs between each dosing for 8 days starting from day 1 of challenge relative to control; format: functional; settings: route intraperitoneal; method in brief: as §1
L1210 [18] = experiment: Antitumor activity against mouse L1210 cells allografted in C6D2F1 mouse at 139 mg/kg, ip bid at interval of 5 hrs between each dosing for 8 days starting from day 1 of challenge relative to control; format: functional; settings: route intraperitoneal; method in brief: as §1
L1210 [19] = experiment: Antitumor activity against mouse L1210 cells allografted in C6D2F1 mouse at 139 mg/kg, ip bid at interval of 1 hr between each dosing for 8 days starting from day 1 of challenge relative to control; format: functional; settings: route intraperitoneal; method in brief: as §1
L1210 [20] = experiment: Antitumor activity against mouse L1210 cells allografted in C6D2F1 mouse at 125 mg/kg, ip for 8 days starting from day 1 of challenge relative to control; format: functional; settings: route intraperitoneal
Rattus norvegicus [21] = organism: Rattus norvegicus; experiment: Ratio of hydroxyurea ID50 to compound ID50 for ribonucleotide reductase purified from rat Novikoff hepatoma assessed as inhibition of [3H]CDP to [3H]dCDP conversion after 40 mins
L1210 [22] = experiment: Antitumor activity against mouse L1210 cells allografted in C6D2F1 mouse at 320 mg/kg, ip for 8 days starting from day 1 of challenge relative to control; format: functional; settings: route intraperitoneal
L1210 [23] = experiment: Antitumor activity against mouse L1210 cells allografted in C6D2F1 mouse at 63 mg/kg, ip for 8 days starting from day 1 of challenge relative to control; format: functional; settings: route intraperitoneal
L1210 [24] = experiment: Antitumor activity against mouse L1210 cells allografted in C6D2F1 mouse at 75 mg/kg, ip for 8 days starting from day 1 of challenge relative to control; format: functional; settings: route intraperitoneal

SMILES: Nc1ccc(C(=O)NO)cc1
Activity (L1210 [1]): 500 mg/kg
T/C (L1210 [2]): 162%
ID50 (Rattus norvegicus [3]): 150 µM

SMILES: Nc1cccc(C(=O)NO)c1
Activity (L1210 [1]): 500 mg/kg
T/C (L1210 [2]): 110%
ID50 (Rattus norvegicus [3]): 350 µM

SMILES: O=C(NO)c1ccccc1O [SALICYLHYDROXAMIC ACID]
Activity (L1210 [1]): 500 mg/kg
T/C (L1210 [2]): 147%
ID50 (Rattus norvegicus [3]): 150 µM

SMILES: O=C(NO)c1cccc(O)c1
T/C (L1210 [4]): 177%
T/C (L1210 [5]): 123%
T/C (L1210 [6]): 68%
Activity (L1210 [1]): 500 mg/kg
T/C (L1210 [7]): 156%
T/C (L1210 [8]): 148%
T/C (L1210 [2]): 177%
ID50 (Rattus norvegicus [3]): 350 µM

SMILES: O=C(NO)c1cc(O)ccc1O
Activity (L1210 [1]): 300 mg/kg
T/C (L1210 [2]): 130%
ID50 (Rattus norvegicus [3]): 200 µM

SMILES: Nc1ccc(C(=O)NO)c(O)c1
Activity (L1210 [1]): 1000 mg/kg
T/C (L1210 [2]): 115%
ID50 (Rattus norvegicus [3]): 200 µM

SMILES: Nc1ccc(C(=O)NO)cc1N
Activity (L1210 [1]): 300 mg/kg
T/C (L1210 [2]): 140%
ID50 (Rattus norvegicus [3]): 40 µM

SMILES: NC(=O)NO [HYDROXYUREA]
Activity (L1210 [1]): 2500 mg/kg
T/C (L1210 [2]): 162%
ID50 (Rattus norvegicus [3]): 500 µM

ID50 (Rattus norvegicus [3]): 100 µM
SMILES: O=C(NO)c1c(O)cccc1O

SMILES: O=C(NO)c1ccccc1 [BENZOHYDROXAMATE]
Activity (L1210 [1]): 500 mg/kg
T/C (L1210 [2]): 144%
ID50 (Rattus norvegicus [3]): 400 µM

SMILES: O=C(NO)c1cc(O)cc(O)c1
Activity (L1210 [1]): 1000 mg/kg
T/C (L1210 [2]): 152%
ID50 (Rattus norvegicus [3]): 400 µM

SMILES: O=C(NO)c1cccc(O)c1O
T/C (L1210 [9]): 103%
T/C (L1210 [10]): 107%
T/C (L1210 [4]): 100%
T/C (L1210 [5]): 136%
Activity (L1210 [1]): 200 mg/kg
Activity (Mus musculus [11]): Toxic
T/C (L1210 [2]): 136%
ID50 (Rattus norvegicus [3]): 8 µM

SMILES: Nc1ccccc1C(=O)NO
Activity (L1210 [1]): 500 mg/kg
T/C (L1210 [2]): 150%
ID50 (Rattus norvegicus [3]): 120 µM

SMILES: O=C(NO)c1ccc(O)c(O)c1
T/C (L1210 [12]): 154%
T/C (L1210 [13]): 28%
T/C (L1210 [10]): 156%
T/C (L1210 [4]): 184%
T/C (L1210 [14]): 125%
Activity (L1210 [1]): 600 mg/kg
T/C (L1210 [7]): 203%
Activity (Mus musculus [15]): Toxic
T/C (L1210 [2]): 203%
ID50 (Rattus norvegicus [3]): 30 µM

SMILES: O=C(NO)c1cc(O)c(O)c(O)c1
T/C (L1210 [16]): 168%
T/C (L1210 [17]): 172%
T/C (L1210 [12]): 153%
T/C (L1210 [18]): 189%
T/C (L1210 [13]): 56%
T/C (L1210 [5]): 147%
T/C (L1210 [19]): 151%
T/C (L1210 [14]): 125%
Activity (L1210 [1]): 400 mg/kg
T/C (L1210 [2]): 153%
ID50 (Rattus norvegicus [3]): 10 µM

SMILES: O=C(NO)c1ccc(O)cc1
Activity (L1210 [1]): 400 mg/kg
T/C (L1210 [2]): 124%
ID50 (Rattus norvegicus [3]): 250 µM

SMILES: O=C(NO)c1ccc(O)c(O)c1O
T/C (L1210 [20]): 130%
Ratio (Rattus norvegicus [21]): 140
T/C (L1210 [10]): 92%
T/C (L1210 [5]): 108%
T/C (L1210 [22]): 46%
Activity (L1210 [1]): 125 mg/kg
T/C (L1210 [23]): 111%
T/C (L1210 [24]): 109%
T/C (L1210 [2]): 130%
ID50 (Rattus norvegicus [3]): 3.5 µM

SMILES: O=C(NO)c1ccc(O)cc1O
Activity (L1210 [1]): 500 mg/kg
T/C (L1210 [2]): 142%
ID50 (Rattus norvegicus [3]): 250 µM
